Values after ≈ are worked out from the molar mass of the structure shown. Active and inactive are the calls of the source. The rule behind the calls is not given here.
How the values were obtained:
[1] = target: Quinolone resistance protein NorA (Staphylococcus aureus, UniProt P0A0J7, A116E); assay: Inhibition of NorA in Staphylococcus aureus SA-1199B expressing GrlA A116E mutant assessed as reduction in EtBr efflux incubated for 5 mins by fluorescence based assay
How it was run: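 Cells were grown overnight in cation-supplemented Mueller-Hinton broth at 35 °C and subcultured to OD600 0.7–0.8. They were loaded at OD600 0.8 with 25 µM EtBr plus 100 µM CCCP (final) for 20 min at room temperature. Cells were then resuspended in fresh broth with or without compound, 50 µM for the single-point screen or a concentration series for IC50. Fluorescence (ex 485/em 645 nm) was read for 5 min. Inhibition was calculated from the fluorescence decrease versus untreated cells. Biological triplicate, each run twice.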

Staphylococcus aureus [2] = assay: Antimicrobial activity against Staphylococcus aureus SA-1199B expressing wild type norA and co-expressing GrlA A116E mutant by microdilution method; assay type: organism-based; settings: in vivo
How it was run: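 CLSI broth microdilution MIC of the compound alone. Strains: SA-K1902 (norA deleted), SA-K2378 (SA-K1902 carrying norA plus its promoter on multicopy plasmid pCU1), SA-1199B (norA overexpressing, GrlA A116E).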

[3] = target: T1, Quinolone resistance protein NorA (Staphylococcus aureus) (UniProt P0A0J7); assay: Inhibition of NorA in Staphylococcus aureus SA-1199B expressing GrlA A116E mutant assessed as minimal potentiating drug concentration causing 8 fold reduction in ciprofloxacin MIC by microdilution method based Checkerboard assay
T1 sequence (whole entry): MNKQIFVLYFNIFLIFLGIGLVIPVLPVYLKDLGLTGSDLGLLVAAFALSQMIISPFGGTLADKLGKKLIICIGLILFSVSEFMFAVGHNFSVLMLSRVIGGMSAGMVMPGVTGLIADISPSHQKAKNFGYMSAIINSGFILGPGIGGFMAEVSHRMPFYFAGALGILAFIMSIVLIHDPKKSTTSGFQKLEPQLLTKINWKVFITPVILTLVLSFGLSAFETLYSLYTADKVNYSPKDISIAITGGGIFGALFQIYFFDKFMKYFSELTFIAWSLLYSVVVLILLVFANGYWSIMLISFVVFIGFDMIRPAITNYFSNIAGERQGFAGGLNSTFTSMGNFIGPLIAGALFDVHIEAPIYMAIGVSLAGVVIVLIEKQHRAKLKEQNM

Staphylococcus aureus [4] = assay: Synergistic potentiation of ciprofloxacin-induced antimicrobial activity against wild type Staphylococcus aureus ATCC 25923 at 0.78 to 100 ug/ml by microdilution method based Checkerboard assay; assay type: functional, organism-based
Staphylococcus aureus [5] = assay: Synergistic potentiation of ciprofloxacin-induced antimicrobial activity against Staphylococcus aureus SA-1199 at 0.78 to 100 ug/ml by microdilution method based Checkerboard assay; assay type: functional, organism-based
[6] = target: T1, Quinolone resistance protein NorA (Staphylococcus aureus); assay: Inhibition of NorA in Staphylococcus aureus SA-1199B expressing GrlA A116E mutant assessed as synergistic potentiation of ciprofloxacin-induced antimicrobial activity at 0.78 to 100 ug/ml by microdilution method based Checkerboard assay
[7] = target: T1, Quinolone resistance protein NorA (Staphylococcus aureus); assay: Inhibition of NorA in Staphylococcus aureus SA-1199B expressing GrlA A116E mutant assessed as synergistic potentiation of ciprofloxacin-induced antimicrobial activity by measuring reduction in ciprofloxacin MIC at 0.78 ug/ml by microdilution method based Checkerboard assay
Staphylococcus aureus [8] = assay: Synergistic potentiation of ciprofloxacin-induced antimicrobial activity against norA deleted Staphylococcus aureus SA-K1902 at 0.78 to 100 ug/ml by microdilution method based Checkerboard assay; assay type: functional, organism-based
[9] = Cytotoxicity in human HepG2 cells assessed as reduction in cell viability incubated for 24 hrs by ATP bioluminescence assay; assay type: cell-based
How it was run: (§1)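 Cells were grown to confluence overnight in RPMI 1640 with 10% heat-inactivated fetal calf serum, penicillin and streptomycin. Monolayers were exposed for 24 h at 37 °C to scalar concentrations (0-250 µg/mL). Viability was read by ATP bioluminescence, each concentration in triplicate. CC50 is the concentration reducing cell number by 50% versus untreated controls.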

[10] = Cytotoxicity in human THP1 cells assessed as reduction in cell viability incubated for 24 hrs by ATP bioluminescence assay; assay type: cell-based, THP-1; how it was run: as §1
Staphylococcus aureus [11] = assay: Antimicrobial activity against Staphylococcus aureus ATCC 25923 by microdilution method; assay type: organism-based; settings: in vivo
How it was run: (§2)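 Broth microdilution MIC per CLSI guidelines. ATCC 25923 is norA wild-type. SA-1199B overexpresses norA and carries an A116E GrlA substitution.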

Staphylococcus aureus [12] = assay: Antimicrobial activity against Staphylococcus aureus SA-1199B expressing wild type norA by microdilution method; assay type: organism-based; settings: in vivo; how it was run: as §2
Staphylococcus aureus [13] = assay: Antimicrobial activity against mepA deficient Staphylococcus aureus SA-K2885 by microdilution method; assay type: organism-based; settings: in vivo
How it was run: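 CLSI broth microdilution MIC of the compound alone in norA-deleted strains. SA-K2885 carries empty pALC2073 and SA-K2886 carries pALC2073-mepA (xyl/tetO promoter). 0.05 µg/mL tetracycline was present throughout to induce.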

Staphylococcus aureus [14] = assay: Induction of membrane depolarization in Staphylococcus aureus SA-1199B expressing wild type norA at 1 to 10 ug/ml incubated for 30 mikns by DiOC2(3) fluorescent probe based cytofluorimetry; assay type: organism-based; settings: in vivo
How it was run: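 SA-1199B was grown in MHB at 37 °C to OD600 0.6, washed, and diluted to 1×10^6 CFU/mL in filtered PBS. DiOC2(3) was added at 30 µM final, and compound at 1, 5 or 10 µg/mL for 30 min. CCCP 5 µM final served as positive control. Flow cytometry with 488 nm excitation gave a red/green ratio normalized to the DiOC2(3) blank, expressed as % depolarized versus drug-free control.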

Staphylococcus aureus [15] = assay: Synergistic potentiation of EtBr-induced antimicrobial activity against mepA deficient Staphylococcus aureus SA-K2885 at 0.78 to 100 ug/ml by microdilution method based Checkerboard assay; assay type: organism-based; settings: in vivo
How it was run: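 Checkerboard combination of EtBr with compound, using broth microdilution MICs. SA-K2886 (norA-deleted, pALC2073-mepA) and SA-K2885 (norA-deleted, empty pALC2073) were run with 0.05 µg/mL tetracycline in all experiments to induce the xyl/tetO promoter.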

[16] = Metabolic stability in mouse liver microsomes assessed as parent compound remaining at 50 uM in presence of NADPH regenerating system incubated for 120 mins by UPLC/MS analysis; assay type: ADME, microsome; settings: read-out: Stability
How it was run: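 1 mg/mL mouse liver microsomes in 0.1 M Tris-HCl pH 7.4 with test compound at 50 µM, DMSO up to ~3%. Preincubated 5 min at 37 °C, then started with NADPH regeneration system. Stopped at 120 min with cold methanol and centrifuged. Supernatant analysed by UPLC/MS (ESI, tandem quadrupole).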

Cytochrome P450 2D6 [17] = target: T2, Cytochrome P450 2D6 (Homo sapiens, UniProt P10635); assay: Inhibition of human recombinant CYP2D6 at 10 uM using beetle D-luciferin as substrate by CYP450-Glo assay; assay type: ADME; settings: recombinant enzyme
How it was run: (§3)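 Luminescent P450-Glo assay in which recombinant human CYP3A4 or CYP2D6 converts a beetle D-luciferin derivative to D-luciferin. Compound was tested at 1 and 10 µM.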

Cytochrome P450 2D6 [18] = target: T2, Cytochrome P450 2D6; assay: Inhibition of human recombinant CYP2D6 at 1 uM using beetle D-luciferin as substrate by CYP450-Glo assay; assay type: ADME; settings: recombinant enzyme; how it was run: as §3

T2 sequence (P10635 whole entry): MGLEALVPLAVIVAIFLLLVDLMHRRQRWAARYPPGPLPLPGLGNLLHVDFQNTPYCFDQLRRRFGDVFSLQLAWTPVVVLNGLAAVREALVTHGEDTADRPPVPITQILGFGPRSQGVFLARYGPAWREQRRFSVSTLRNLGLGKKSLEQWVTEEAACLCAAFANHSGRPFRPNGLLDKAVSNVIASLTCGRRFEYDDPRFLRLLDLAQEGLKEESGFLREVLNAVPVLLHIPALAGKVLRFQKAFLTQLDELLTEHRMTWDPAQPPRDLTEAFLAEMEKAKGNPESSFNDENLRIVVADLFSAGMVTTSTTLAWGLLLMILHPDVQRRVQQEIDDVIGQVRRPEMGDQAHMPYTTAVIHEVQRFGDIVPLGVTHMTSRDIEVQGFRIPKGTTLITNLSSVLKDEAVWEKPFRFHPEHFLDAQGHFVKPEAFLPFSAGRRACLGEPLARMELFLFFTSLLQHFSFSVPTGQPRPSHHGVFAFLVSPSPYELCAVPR

Row | SMILES | IC50 [1] [nM] | MIC (Staphylococcus aureus [2]) [µM] | Activity [3] [µg/mL] | synergistic potentiation of ciprofloxacin activity (Staphylococcus aureus [4]) | inhibition (Staphylococcus aureus [5]) | inhibition [6] | fold change (FC) [7] | Activity (Staphylococcus aureus [8]) | CC50 at 24 h [9] [µg/mL] | CC50 at 24 h [10] [µg/mL] | MIC (Staphylococcus aureus [11]) [µg/mL] | MIC (Staphylococcus aureus [12]) [µg/mL] | MIC (Staphylococcus aureus [13]) [µg/mL] | Activity (Staphylococcus aureus [14]) | Activity (Staphylococcus aureus [15]) | remaining at 2 h, 50 µM [16] [%] | inhibition (INH) (Cytochrome P450 2D6 [17]) | inhibition (INH) (Cytochrome P450 2D6 [18])
1 | CCCOc1ccc(-c2cc(OCCN3CCCCC3)c3cc(OC)ccc3n2)cc1 | 4200 | 238 (≈ 100 µg/mL) | 0.78 | Active | Active | Active | 8 | inactive | 42 (≈ 99.9 µM) | > 100 | 50 (≈ 119 µM) | > 100 | 12.5 (≈ 29.7 µM) | Dose-dependent effect | Non-Toxic | > 90 | Active | Not Active
2 | CCCOc1ccc(-c2cc(OCCN3CCc4cc(OC)c(OC)cc4C3)c3cc(OC)c(OC)cc3n2)cc1 | 1100 | > 179 | 0.78 | Active | Active | Active | 8 | inactive | 74 (≈ 132 µM) | 37 (≈ 66.2 µM) | > 100 | > 100 | 100 (≈ 179 µM) | Dose-dependent effect | Non-Toxic | 62 | Active | Not Active

From ChEMBL document CHEMBL4145675, “2-Phenylquinoline S. aureus NorA Efflux Pump Inhibitors: Evaluation of the Importance of Methoxy Group Introduction” (J Med Chem, 2018)
